Source: PubChem
Most compounds without a hit are left out; they make up all but 4.4% or so of the library.
Calb FLC = affects C. albicans growth with fluconazole | actives 0.57% (n = 300,000) | growth inhibition, % (test concentration not listed) | C. albicans CaCi-2 (fluconazole-resistant clinical isolate) + fluconazole, Alamar Blue growth, 48 h;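 active = growth inhibition above about 58% in most replicates, limit read from the data, passing the limit was not always enough; inconclusive = exactly half the replicates above a set limit; inactive = most replicates below a set limit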;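 also: all wells also contain fluconazole at 8 µg/ml as a sub-toxic cotreatment; 0% = median of DMSO wells and 100% = median of geldanamycin control wells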
HSF1 inhib = HSF1 inhibition; NIH3T3-HGL HSE-luciferase, MG132-induced, luminescence 8 h; hits give low values; activity change, negative = inhibition, % at 7.5 µM (by protocol); actives 0.77% (n = 300,000);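 active = more than half of replicate wells show activity change below -50%, luminescence cut by over half; inconclusive = some wells, but at most half, below -50%; inactive = no replicate well below -50%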;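 also: luciferase reports HSF-1 transcriptional activity via heat shock element; 0% = median of DMSO wells and -100% = zero luminescence signal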
HSF1 activator = increases HSF-1 driven luciferase reporter signal. NIH3T3-HGL HSF-1 luciferase reporter, MG132, 8 h; 100% = twice DMSO control signal. activation, % at 9 µM. actives 1.7% (n = 300,000). AID 504408;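 active = mean replicate activation of at least 50% with a set share of replicates each reaching 50%; inconclusive = only one of those two conditions met; inactive = mean below 50% and too few replicates reaching it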;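 also: 0% = median of the neutral control wells and 100% = twice that signal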
T cruzi inh = T. cruzi replication inhibition; T. cruzi beta-gal in NIH3T3, luminescence, 90 h; inhibition, % (concentration not given with the values); actives 1.4% (n = 300,000);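 active = mean inhibition across valid replicates above about 55%, limit read from the data; inconclusive = mean below that limit but half or more replicates reach it; inactive = mean below it, under half of replicates reach it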;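 also: signal also drops with host cell toxicity which is not excluded here; 0% = plate median of DMSO wells and 100% = zero luminescence signal; higher percent means less beta-gal luminescence so fewer parasites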
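System: mouse NIH/3T3 fibroblasts infected with β-gal-expressing T. cruzi Tulahuen C4 / Input: NIH/3T3 cells, 5,000 per well / Buffer or medium: Low-serum DMEM with 2% FBS / Probe or stimulus: 5000 reporter trypomastigotes per well / Schedule: ≥90 h infection period, 3 h prior cell attachment / Measured by: GalScreen luminescence, 60 min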
HIF act = HIF pathway transcriptional activation; U2OS HRE-luciferase reporter, luminescence; normalized: DMSO 0%, desferrioxamine 100%; actives 0.32% (n = 300,000); activation, % at 7.5 µM (by protocol);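 active = mean activation of at least 10% of the iron chelator positive control signal, with at least half of replicates also reaching 10%; inconclusive = mean and replicate majority disagree about reaching 10%; inactive = mean and most replicates under 10%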
Active calls of the source: *; ? = inconclusive; . = no result shown.

SMILES	Calb FLC	HSF1 inhib	HSF1 activator	T cruzi inh	HIF act
CC(C)CC(NS(=O)(=O)c1cc(C(=O)O)ccc1Cl)C(=O)O (stereo not drawn)	-13	-8	-5	-5	1
COc1ccc2c(c1)C(C1C(=O)CCCC1=O)c1ccccc1O2 (stereo not drawn)	-13	2	-6	-28	0
Cc1ccc(C)c(S(=O)(=O)N2CCN(C(=O)C(C)Sc3ccccc3)CC2)c1 (stereo not drawn)	-1	-5	-3	5	0
CCc1ccccc1OCC(=O)Nc1nc(-c2cccnc2)cs1	2	-23	-25	78*	0
COc1ccc(-n2c(C)c(C(C)=O)c(C(C)=O)c2C)cc1	?	-64*	-72	-2	0
CCCCn1c(=O)c(CCC(=O)OCC(=O)Nc2ccc(F)c(Cl)c2)nc2ccccc21	-12	-17	1	-4	0
Nc1cccn2c(-c3ccc(Cl)cc3)cnc12	1	5	22	7	2
Cc1ccc(Cn2ncc3c(N4CCN(C5CCCC5)CC4)ncnc32)cc1	-40	-9	7	6	0
O=C(NCC1CCN(Cc2ccccc2F)CC1)Nc1cc(F)ccc1F	6	0	5	7	-17
CC(=O)NCCc1csc(-c2ccccc2)n1	3	0	-6	-8	1
CCOC(=O)c1cc2sccc2n1CC(=O)Nc1ccc(OC)cc1	-3	-48	-56	-14	36*
Nc1c(C(=O)NCCc2ccc(Cl)cc2)sc2ccc(S(=O)(=O)N3CCCCC3)cc12	-11	36	63*	59*	0
O=C1CC(N2CCC(c3nc4ccccc4[nH]3)CC2)C(=O)N1c1ccccc1F (stereo not drawn)	-31	124	177*	4	-1
Nc1c2c(nc3ccccc13)CSCC2	-13	-1	-5	55*	0
COc1ccc(OCc2cccc(C(=O)NN)c2)cc1	11	-66*	-74	4	-11
Cc1ccc(-c2nn(-c3ccccc3)cc2C(=O)Nc2ccc(C)c(S(=O)(=O)N3CCOCC3)c2)cc1	34	-1	0	73*	-56
Cc1cccc(OCC(=O)Nc2ccc3c(c2)C(=O)NC3=O)c1	-2	-2	3	-1	0
CC1=Nc2cc(C(=O)O)ccc2Sc2c(C)ccc(C)c21	5	110	101*	-11	0
O=c1[nH]c(CN2CCN(C/C=C/c3ccccc3)CC2)nc2ccccc12	2	-5	-8	72*	0
O=C(Cc1ccccc1)NN1C(=O)/C(=C/c2ccccc2C(=O)O)SC1=S	19	3	6	-1	0
N/C(=N\OC(=O)COc1ccc(Cl)cc1Cl)c1cccnc1	33	49	93*	2	3
CC(=O)N1N=C(c2ccc(Cl)cc2)OC1c1ccc(C(C)C)cc1 (stereo not drawn)	6	-3	-4	-9	3
CCOC1=C/C(=C/c2c(N)n3nc(S(=O)(=O)CC)sc3nc2=O)C=CC1=O	-1	-2	2	12	0
Nc1nc(NC(=O)c2ccc(F)cc2)ns1	-1	-5	-25	-13	-1
O=[N+]([O-])c1cccc(-c2nc3ccc([N+](=O)[O-])cc3[nH]2)c1	51	-4	-9	23	4
SMILES	Calb FLC	HSF1 inhib	HSF1 activator	T cruzi inh	HIF act
CSc1ccc(Cl)c(C(=O)OCC(=O)N(C)CCC#N)c1	-9	19	59*	-11	-1
O=C(Cn1c(SCC(=O)N2CCCc3ccccc32)nc2ccccc21)N1CCCC1	-30	-1	12	23	70*
COc1ccc(N2CCN(C(=O)CCc3c[nH]c4ccccc34)CC2)cc1	-4	13	12	1	0
Cc1ccc(NC(=O)COC(=O)Cn2cnc3c2c(=O)n(C)c(=O)n3C)cc1Cl	6	-13	-10	32	0
CN(C)CCCOc1ccc(Cl)cc1Br	-11	1	2	68*	0
CC1CCN(CCc2nc3cc(NC(=O)Nc4ccccc4)ccc3n2C)CC1	2	153	177*	-18	1
CCN1CN(CCc2ccccc2)CNC1=S	6	1	10	-12	270*
O=C(CSc1n[nH]c(-c2ccccc2)n1)c1ccc(O)c(O)c1	1	1	2	-66	0
CCOC(=O)c1ccc(N=c2sc(C(=O)OC)cc(=O)n2-c2ccc(C(=O)OCC)cc2)cc1	-4	69	105*	39	1
O=[N+]([O-])c1cc(Br)c(OCc2nnc(-c3ccccc3)o2)c(Br)c1	6	-3	-4	67*	0
Fc1ccccc1CNc1ncnc2sccc12	0	-1	-4	-38	0
CC1(C)CC(=O)C=C(OC(=O)c2ccc(Cl)cc2)C1	32	-9	1	-8	0
C=CCN1C(=NC(=O)COc2ccc(Cl)cc2)SC2CS(=O)(=O)CC21 (stereo not drawn)	-4	1	-18	-5	0
CN(CC(=O)Nc1c(Cl)cccc1Cl)C(=O)c1cccn1C	-7	8	5	3	0
O=Nc1c(O)n(Cc2ccc(Cl)c(Cl)c2)c2ccccc12	79*	-3	15	9	-1
Cc1ccccc1CN1CCNC1=O	-12	-2	-7	-5	0
Cc1cc(=O)[nH]c(N=N/C(=N/Nc2ccc(O)cc2)c2ccccc2)n1	-8	21	38	40	12*
Cc1cccc(OCC(=O)N/N=C/c2cc([N+](=O)[O-])ccc2N2CCOCC2)c1	9	-8	-6	10	0
COc1ccccc1-c1cc(C(F)(F)F)nc(S(=O)(=O)CCCC(=O)N2CCOCC2)n1	-3	?	-60	-16	15*
CCOC(=O)c1c(CN2CCC(C)CC2)n(C)c2cc(Br)c(OC)cc12	-2	59	94*	24	0
Brc1ccc(OCc2ccccc2)c(CNCc2ccncc2)c1	-10	0	6	56*	0
O=C(CN1CCCCCC1)N/N=C/c1ccc(Cl)c(Cl)c1	-4	3	4	-20	1
CN(C)CCCNc1cn[nH]c(=O)c1Cl	-5	-8	-9	70*	0
O=[N+]([O-])c1ccccc1N/N=C/c1ccccc1	4	22	27	-8	4
CC(C)(C)C(=O)Nc1ccc(S(=O)(=O)Nc2ccccn2)cc1	-15	-6	3	8	0
